Measured values from different studies.
CDK17: Cyclin-dependent kinase 17 (CDK17, Homo sapiens, UniProt Q00537)
CDK17 with cyclin Y: Cyclin-dependent kinase 17, with cyclin Y (CDK17, Homo sapiens, UniProt Q00537)

CN(CCCC(F)(F)F)c1nccc(-c2cnn3ncccc23)n1
remaining binding (CDK17; binding; 1 µM): 90%

C[C@@H](c1cccc(C#N)c1)n1cc(Cl)cc(C(N)=O)c1=N
remaining binding (CDK17; cell-free assay; competition with immobilised ligand; 1 µM): 84%

O=C(Nc1cnn(-c2csc(C(=O)NC3COC3)c2)c1)Nc1c(F)cccc1Cl
remaining activity (CDK17 with cyclin Y; enzyme activity; inhibitor; 5 µM): 96%

CC(C)CC(=O)N1CCc2nc(-c3ccc(Br)cc3)nc(N(C)Cc3ccccc3)c2C1
remaining binding (CDK17; cell-free assay; competition with immobilised ligand; 0.1 µM): 100%

CCCCNc1ncc2c(-c3ccc(F)cc3)nn(C[C@H]3CC[C@H](N)CC3)c2n1
inhibition (CDK17; target engagement in cells; inhibitor; chemoproteomics; 20 mM): 41.7%

CCN1CCC2(CC1)NC(=O)c1c(c3ccc(Cl)c(Cl)c3n1C)C2C#N (racemic)
ΔTm (CDK17; thermal stability; DSF; 10 µM): 0 °C

Cc1ccc(C(=O)Nc2ccc(CN3CCN(C)CC3)c(C(F)(F)F)c2)cc1C#Cc1cnc2cccnn12
remaining activity (CDK17; enzyme activity; inhibitor; 23.5 nM): 7.6%

CCCOc1ccc([C@H]2[C@H](C(=O)O)[C@@H](c3ccc4c(c3)OCO4)CN2CC(=O)Nc2c(CC)cccc2CC)cc1
remaining binding (CDK17; cell-free assay; competition with immobilised ligand; 1 µM): 91%

CCC1(CC)NC(=O)c2c(c3ccc(Cl)c(Cl)c3n2C)C1C#N (stereo not drawn)
ΔTm (CDK17; thermal stability; DSF; 10 µM): 0.7 °C

O=C(N[C@H]1CCCCC/C=C\C2C[C@@]2(C(=O)O)NC(=O)[C@@H]2C[C@@H](Oc3ccncc3)CN2C1=O)OC1CCCC1 (stereo partly drawn)
remaining binding (CDK17; binding; competition with immobilised ligand; 1 µM): 89%

Cn1c2c(Cl)c(Cl)ccc2c2cn[nH]c(=O)c21
ΔTm (CDK17; thermal stability; DSF; 10 µM): 0.5 °C

O=C(Nc1cnn(-c2csc(C(=O)NC3COC3)c2)c1)Nc1ccccc1Cl
remaining activity (CDK17 with cyclin Y; enzyme activity; inhibitor; 5 µM): 106%
